Measured values as given in ChEMBL document CHEMBL2346664, “Synthesis, characterization and in vitro anticancer evaluation of novel 1,2,4-triazolin-3-one derivatives” (2013).

What was measured:
Format in all cases: functional
786-0 = assay: Growth inhibition of human 786-0 cells assessed as cell growth at 10 uM after 48 hrs by sulforhodamine B assay; settings: 786-0, 48 h, read-out: Activity
Procedure, shortened: (§1)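 NCI-60 primary screen at a single dose of 10^-5 M. Output is mean growth percent of treated cells relative to untreated controls, where values between 0 and 100 indicate growth inhibition and values below 0 indicate cytotoxicity. Cells were plated 24 h before drug, incubated 48 h at 37 °C, 5% CO2, and stained with SRB after TCA fixation. Suspension cells were fixed with 80% TCA (16% final).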

[1] = Growth inhibition of human HCC2998 cells assessed as cell growth at 10 uM after 48 hrs by sulforhodamine B assay; settings: HCC 2998, 48 h, read-out: Activity
Procedure, shortened: (§2)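 NCI-60 primary single-dose screen at 10^-5 M, 48 h continuous exposure. Adherent cells were fixed with cold TCA (10% final) and suspension cells with 16% final TCA, then stained with 0.4% SRB in 1% acetic acid. Bound dye was solubilized in 10 mM Tris base and read at 515 nm. Output is growth percent relative to untreated controls, and GI% is 100 minus growth percent.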

UACC-62 [2] = assay: Growth inhibition of human UACC62 cells assessed as cell growth at 10 uM after 48 hrs by sulforhodamine B assay; settings: UACC-62, 48 h, read-out: Activity
Procedure, shortened: (§3)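 NCI-60 single-dose screen at 10^-5 M. Cells plated at 5,000–40,000/well by doubling time and grown 24 h at 37 °C, 5% CO2, then drug added from DMSO stock for 48 h continuous exposure. Adherent cells fixed with cold TCA (final 10%), suspension cells with 16% TCA. SRB stain read at 515 nm. Reported as growth percent relative to untreated controls and time-zero plates.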

TK-10 = assay: Growth inhibition of human TK10 cells assessed as cell growth at 10 uM after 48 hrs by sulforhodamine B assay; settings: TK-10, 48 h, read-out: Activity; procedure, shortened: as §3
RXF 393 = assay: Growth inhibition of human RXF393 cells assessed as cell growth at 10 uM after 48 hrs by sulforhodamine B assay; settings: RXF 393, 48 h, read-out: Activity; procedure, shortened: as §3
MDA-MB-468 = assay: Growth inhibition of human MDA-MB-468 cells assessed as cell growth at 10 uM after 48 hrs by sulforhodamine B assay; settings: MDA-MB-468, 48 h, read-out: Activity; procedure, shortened: as §2
K562 = assay: Growth inhibition of human K562 cells assessed as cell growth at 10 uM after 48 hrs by sulforhodamine B assay; settings: K562, 48 h, read-out: Activity; procedure, shortened: as §2
NCI-H322M = assay: Growth inhibition of human NCI-H322M cells assessed as cell growth at 10 uM after 48 hrs by sulforhodamine B assay; settings: read-out: Activity; procedure, shortened: as §3
SK-MEL-28 = assay: Growth inhibition of human SK-MEL-28 cells assessed as cell growth at 10 uM after 48 hrs by sulforhodamine B assay; settings: SK-MEL-28, 48 h, read-out: Activity; procedure, shortened: as §3
HCT-116 [3] = assay: Growth inhibition of human HCT116 cells assessed as cell growth at 10 uM after 48 hrs by sulforhodamine B assay; settings: HCT-116, 48 h, read-out: Activity; procedure, shortened: as §2
T47D = assay: Growth inhibition of human T47D cells assessed as cell growth at 10 uM after 48 hrs by sulforhodamine B assay; settings: read-out: Activity; procedure, shortened: as §3
Malme-3M = assay: Growth inhibition of human MALME-3M cells assessed as cell growth at 10 uM after 48 hrs by sulforhodamine B assay; settings: read-out: Activity; procedure, shortened: as §2
SK-OV-3 = assay: Growth inhibition of human SKOV3 cells assessed as cell growth at 10 uM after 48 hrs by sulforhodamine B assay; settings: SK-OV-3, 48 h, read-out: Activity; procedure, shortened: as §3
PC-3 = assay: Growth inhibition of human PC3 cells assessed as cell growth at 10 uM after 48 hrs by sulforhodamine B assay; settings: PC-3, 48 h, read-out: Activity; procedure, shortened: as §3
CCRF-CEM = assay: Growth inhibition of human CCRF-CEM cells assessed as cell growth at 10 uM after 48 hrs by sulforhodamine B assay; settings: read-out: Activity; procedure, shortened: as §1
OVCAR-5 = assay: Growth inhibition of human OVCAR5 cells assessed as cell growth at 10 uM after 48 hrs by sulforhodamine B assay; settings: OVCAR-5, 48 h, read-out: Activity; procedure, shortened: as §3
MCF7 = assay: Growth inhibition of human MCF7 cells assessed as cell growth at 10 uM after 48 hrs by sulforhodamine B assay; settings: MCF7, 48 h, read-out: Activity; procedure, shortened: as §2
MDA-MB-231 = assay: Growth inhibition of human MDA-MB-231 cells assessed as cell growth at 10 uM after 48 hrs by sulforhodamine B assay; settings: MDA-MB-231, 48 h, read-out: Activity; procedure, shortened: as §2
HL-60(TB) = assay: Growth inhibition of human HL-60(TB) cells assessed as cell growth at 10 uM after 48 hrs by sulforhodamine B assay; settings: HL-60, 48 h, read-out: Activity
Procedure, shortened: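 NCI DTP single high-dose primary screen at 10^-5 M across 60 human tumour lines. Growth percent of treated cells is taken relative to untreated controls: values of 0–100 indicate growth inhibition and values below 0 indicate cytotoxicity. Both growth percent and percentage growth inhibition are reported.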

OVCAR-3 = assay: Growth inhibition of human OVCAR3 cells assessed as cell growth at 10 uM after 48 hrs by sulforhodamine B assay; settings: OVCAR-3, 48 h, read-out: Activity; procedure, shortened: as §3
OVCAR-4 = assay: Growth inhibition of human OVCAR4 cells assessed as cell growth at 10 uM after 48 hrs by sulforhodamine B assay; settings: OVCAR-4, 48 h, read-out: Activity; procedure, shortened: as §3
UACC-257 = assay: Growth inhibition of human UACC257 cells assessed as cell growth at 10 uM after 48 hrs by sulforhodamine B assay; settings: UACC-257, 48 h, read-out: Activity; procedure, shortened: as §3
KM12 = assay: Growth inhibition of human KM12 cells assessed as cell growth at 10 uM after 48 hrs by sulforhodamine B assay; settings: KM12, 48 h, read-out: Activity; procedure, shortened: as §2
NCI-H226 = assay: Growth inhibition of human NCI-H226 cells assessed as cell growth at 10 uM after 48 hrs by sulforhodamine B assay; settings: NCI-H226, 48 h, read-out: Activity; procedure, shortened: as §2
RPMI-8226 = assay: Growth inhibition of human RPMI8226 cells assessed as cell growth at 10 uM after 48 hrs by sulforhodamine B assay; settings: RPMI-8226, 48 h, read-out: Activity; procedure, shortened: as §3
MOLT-4 = assay: Growth inhibition of human MOLT4 cells assessed as cell growth at 10 '-7 M after 48 hrs by sulforhodamine B assay; settings: MOLT-4, 48 h, read-out: Activity
U-251 = assay: Growth inhibition of human U251 cells after 48 hrs by sulforhodamine B assay; settings: U-251, 48 h
UACC-62 [4] = assay: Growth inhibition of human UACC62 cells assessed as cell growth at 10 '-7 M after 48 hrs by sulforhodamine B assay; settings: UACC-62, 48 h, read-out: Activity
HCT-116 [5] = assay: Growth inhibition of human HCT116 cells assessed as cell growth at 10 '-4 M after 48 hrs by sulforhodamine B assay; settings: HCT-116, 48 h, read-out: Activity
SR = assay: Growth inhibition of human SR cells assessed as growth inhibition at 10 uM after 48 hrs by sulforhodamine B assay; settings: read-out: GI

Cc1nn(-c2ccc(Cl)cc2)c(=O)n1CCN1CCOCC1
growth at 10 µM (786-0): 59.4%
growth at 10 µM [1]: 91.3%
growth at 10 µM (UACC-62 [2]): 82.8%
growth at 10 µM (TK-10): 64.4%
growth at 10 µM (RXF 393): 42.1%
growth at 10 µM (MDA-MB-468): 90.3%
growth at 10 µM (K562): 70.1%
growth at 10 µM (NCI-H322M): 92.2%
growth at 10 µM (SK-MEL-28): 92.9%
growth at 10 µM (HCT-116 [3]): 29.5%
growth at 10 µM (T47D): 78.3%
growth at 10 µM (Malme-3M): 59.1%
growth at 10 µM (SK-OV-3): 42.8%
growth at 10 µM (PC-3): 80.8%
growth at 10 µM (CCRF-CEM): 63.2%
growth at 10 µM (OVCAR-5): 92.4%
growth at 10 µM (MCF7): 73.4%
growth at 10 µM (MDA-MB-231): 57.3%
growth at 10 µM (HL-60(TB)): 105%
growth at 10 µM (OVCAR-3): 79.2%
growth at 10 µM (OVCAR-4): 93.4%
growth at 10 µM (UACC-257): 73.4%
growth at 10 µM (KM12): 81.3%
growth at 10 µM (NCI-H226): 79.4%
growth at 10 µM (RPMI-8226): 83.1%

Cc1cc(=O)oc2cc(OCCn3c(C)nn(-c4ccc(Cl)cc4)c3=O)ccc12
growth at 0.1 µM (MOLT-4): 109%
growth at 10 µM (786-0): 32.9%
growth at 10 µM [1]: 46.7%
growth at 10 µM (UACC-62 [2]): 43.3%
GI50 (U-251): 4.18 µM
TGI (U-251): 7.23 µM
CC50 (U-251; read-out: LD50 (the source's name)): > 1 µM
growth at 10 µM (TK-10): 59.6%
growth at 10 µM (RXF 393): 37.4%
growth at 0.1 µM (UACC-62 [4]): 90%
growth at 100 µM (HCT-116 [5]): 23%
growth at 10 µM (MDA-MB-468): 16.1%
growth at 10 µM (K562): 16.3%
inhibition of growth at 10 µM (SR): 78.8%
growth at 10 µM (NCI-H322M): 58.7%
growth at 10 µM (SK-MEL-28): 40.8%
growth at 10 µM (HCT-116 [3]): 15.1%
growth at 10 µM (T47D): 47.4%
growth at 10 µM (Malme-3M): 32.9%
growth at 10 µM (SK-OV-3): 41.1%
growth at 10 µM (PC-3): 48.5%
growth at 10 µM (CCRF-CEM): 13.4%
growth at 10 µM (OVCAR-5): 38.8%
growth at 10 µM (MCF7): 15.8%
growth at 10 µM (MDA-MB-231): 47.5%
growth at 10 µM (HL-60(TB)): -5.7%
growth at 10 µM (OVCAR-3): 14.8%
growth at 10 µM (OVCAR-4): 67.1%
growth at 10 µM (UACC-257): 22.5%
growth at 10 µM (KM12): 31.4%
growth at 10 µM (NCI-H226): 50.1%
growth at 10 µM (RPMI-8226): 31%
